Measurements as given in ChEMBL document CHEMBL4828732, “Synthesis and biological evaluation of selective survivin inhibitors derived from the MX-106 hydroxyquinoline scaffold” (Eur J Med Chem, 2021).
Calls of active or inactive are those of the source. The calls are words filed in the database; no cut-off is given here.

Legend:
MDA-MB-435 = assay: cells; conditions: Homo sapiens, MDA-MB-435, 72 h
SK-BR-3 = assay: cells; conditions: Homo sapiens, SK-BR-3, 72 h
[1] = Resistance index, ratio of IC50 for antiproliferation activity against human MDA-MB-435/LCC6MDR cells to IC50 for antiproliferation activity against human MDA-MB-435 cells assessed as cell growth inhibition measured after 72 hrs by MTS assay; type: functional
MDA-MB-453 = assay: cells; conditions: Homo sapiens, MDA-MB-453, 72 h
MDA-MB-435/LCC6MDR1 = assay: cells; conditions: Homo sapiens, MDA-MB-435, 72 h
A-375 [2] = assay: cells; conditions: Homo sapiens, A-375, 72 h
RPMI-7951 = assay: cells; conditions: Homo sapiens, RPMI-7951, 72 h
[3] = Metabolic stability of the compound in mouse liver microsomes assessed as half life at 10 uM incubated for 10 mins in presence of NADPH by UPLC-MS analysis; type: ADME, Microsome
[4] = Metabolic stability of the compound in human liver microsomes assessed as clearance at 10 uM incubated for 240 mins in presence of NADPH by UPLC-MS analysis; conditions: 4 h
[5] = Metabolic stability of the compound in rat liver microsomes assessed as half life at 10 uM incubated for 10 mins in presence of NADPH by UPLC-MS analysis; type: ADME, Microsome
[6] = Metabolic stability of the compound in mouse liver microsomes assessed as clearance at 10 uM incubated for 10 mins in presence of NADPH by UPLC-MS analysis; type: ADME, Microsome
[7] = Metabolic stability of the compound in human liver microsomes assessed as half life at 10 uM incubated for 10 mins in presence of NADPH by UPLC-MS analysis; type: ADME, Microsome
[8] = Metabolic stability of the compound in rat liver microsomes assessed as clearance at 10 uM incubated for 10 mins in presence of NADPH by UPLC-MS analysis; type: ADME, Microsome
OVCAR-8 = assay: cells; conditions: Homo sapiens, OVCAR-8, 72 h
A-375 [9] = assay: Induction of apoptosis in human A-375 cells assessed as increase in cleaved PARP level after 24 hrs by Western blot analysis; type: functional, cell-based
Procedure, shortened: (§1)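 A375 cells (2 × 10⁶ per 10-cm dish) attached overnight, then treated 24 h in DMEM with 1, 5 or 10 μM. Lysed in RIPA with protease/phosphatase inhibitors; protein measured by Bradford. 50 μg run on SDS-PAGE, transferred to PVDF, blocked in 5% milk, probed overnight at 4°C for survivin, cleaved PARP, cIAP1, XIAP, Livin, with HRP-GAPDH as loading control; ECL detection.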

OVCAR-3 = assay: cells; conditions: Homo sapiens, OVCAR-3, 72 h
A-375 [10] = assay: Downregulation of survivin protein expression in human A-375 cells measured after 24 hrs by Westernblot analysis; type: functional, cell-based
Procedure, shortened: as §1

In the case of `CCN(CC)Cc1cc(Cn2ncc(-c3ccc(C(F)(F)F)cc3)n2)c2cccnc2c1O`, the IC50 (MDA-MB-435) is reported as 3800 nM, the IC50 (SK-BR-3) is reported as 4000 nM and the “Ratio IC50” value [1] is reported as 0.5. For the same molecule, the IC50 (MDA-MB-453) was 6200 nM, the IC50 (MDA-MB-435/LCC6MDR1) was 1700 nM and the IC50 (A-375 [2]) was 1000 nM. The IC50 (RPMI-7951) was 1900 nM.
For `Oc1c(CN2CCCC2)cc(Cn2ncc(-c3ccccc3Br)n2)c2cccnc12`, the IC50 (MDA-MB-435) was 2400 nM, the IC50 (SK-BR-3) was 3000 nM and the “Ratio IC50” value [1] was 0.2. The IC50 (MDA-MB-453) was 3100 nM, the IC50 (MDA-MB-435/LCC6MDR1) was 500 nM and the IC50 (A-375 [2]) was 700 nM. The IC50 (RPMI-7951) was 700 nM.
With `Oc1c(CN2CCCC2)cc(Cn2ncc(-c3ccc(OCc4ccccc4)cc3)n2)c2cccnc12` the IC50 (MDA-MB-435) was 3200 nM, the IC50 (SK-BR-3) was 2700 nM and the “Ratio IC50” value [1] was 0.7. It also gave an IC50 (MDA-MB-453) of 1800 nM, an IC50 (MDA-MB-435/LCC6MDR1) of 2200 nM and an IC50 (A-375 [2]) of 900 nM. It also gave an IC50 (RPMI-7951) of 600 nM.
With `Oc1c(CN2CCCC2)cc(Cn2cnc(-c3ccccc3)c2)c2cccnc12` the IC50 (MDA-MB-435) was 8900 nM, the IC50 (SK-BR-3) was 6900 nM and the “Ratio IC50” value [1] was 0.1. The IC50 (MDA-MB-453) was 3100 nM, the IC50 (MDA-MB-435/LCC6MDR1) was 1300 nM and the IC50 (A-375 [2]) was 2200 nM. For the same molecule, the IC50 (RPMI-7951) was 2800 nM.
In the case of `Cc1cccc(-c2cc(COCc3ccc(C(C)C)cc3)c3cccnc3c2O)c1`, the IC50 (MDA-MB-435) is reported as 1800 nM, the IC50 (SK-BR-3) is reported as 3300 nM and the “Ratio IC50” value [1] is reported as 0.6. The IC50 (MDA-MB-453) was 1700 nM, the IC50 (MDA-MB-435/LCC6MDR1) was 1000 nM and the IC50 (A-375 [2]) was 700 nM. The IC50 (RPMI-7951) was 1100 nM.
In the case of `Oc1c(CN2CCCC2)cc(Cn2ncc(-c3ccsc3)n2)c2cccnc12`, the IC50 (MDA-MB-435) is reported as 4800 nM, the IC50 (SK-BR-3) is reported as 2700 nM and the “Ratio IC50” value [1] is reported as 0.3. The IC50 (MDA-MB-453) was 2200 nM, the IC50 (MDA-MB-435/LCC6MDR1) was 1600 nM and the IC50 (A-375 [2]) was 1100 nM. For the same molecule, the IC50 (RPMI-7951) was 1300 nM.
`CC(C)c1ccc(COCc2cc(-c3cncc4ccccc34)c(O)c3ncccc23)cc1` gave a t1/2 [3] of 1.2 h, a CLH [4] of 16.3 µL/min/mg and an IC50 (MDA-MB-435) of 600 nM. For the same molecule, the IC50 (SK-BR-3) was 1500 nM, the “Ratio IC50” value [1] was 1.6 and the IC50 (MDA-MB-453) was 1300 nM. For the same molecule, the t1/2 [5] was 0.6 h, the CLH [6] was 19.9 µL/min/mg and the t1/2 [7] was 1.4 h. For the same molecule, the CLH [8] was 36.7 µL/min/mg, the IC50 (MDA-MB-435/LCC6MDR1) was 1000 nM and the IC50 (A-375 [2]) was 600 nM. For the same molecule, the IC50 (RPMI-7951) was 500 nM.
For `CC(C)c1ccc(COCc2cc(-c3ccsc3)c(O)c3ncccc23)cc1`, the IC50 (MDA-MB-435) was 1100 nM, the IC50 (SK-BR-3) was 800 nM and the “Ratio IC50” value [1] was 0.9. It also gave an IC50 (MDA-MB-453) of 600 nM, an IC50 (MDA-MB-435/LCC6MDR1) of 900 nM and an IC50 (A-375 [2]) of 600 nM. For the same molecule, the IC50 (RPMI-7951) was 500 nM.
For `CC(C)c1ccc(-c2cnn(Cc3cc(CN4CCCC4)c(O)c4ncccc34)n2)cc1`, the IC50 (MDA-MB-435) was 4600 nM, the IC50 (SK-BR-3) was 4900 nM and the “Ratio IC50” value [1] was 0.4. For the same molecule, the IC50 (MDA-MB-453) was 5900 nM, the IC50 (MDA-MB-435/LCC6MDR1) was 1700 nM and the IC50 (A-375 [2]) was 1100 nM. The IC50 (RPMI-7951) was 2300 nM.
In the case of `COc1ccc(-c2cc(COCc3ccc(C(C)C)cc3)c3cccnc3c2O)cc1`, the IC50 (MDA-MB-435) is reported as 1900 nM, the IC50 (SK-BR-3) is reported as 1300 nM and the “Ratio IC50” value [1] is reported as 1.6. For the same molecule, the IC50 (MDA-MB-453) was 800 nM, the IC50 (MDA-MB-435/LCC6MDR1) was 3000 nM and the IC50 (A-375 [2]) was 800 nM. The IC50 (RPMI-7951) was 600 nM.
In the case of `Oc1c(CN2CCOCC2)cc(Cn2ncc(-c3ccc(Br)cc3)n2)c2cccnc12`, the IC50 (MDA-MB-435) is reported as 2400 nM, the IC50 (SK-BR-3) is reported as 3000 nM and the “Ratio IC50” value [1] is reported as 0.4. For the same molecule, the IC50 (MDA-MB-453) was 2400 nM, the IC50 (MDA-MB-435/LCC6MDR1) was 900 nM and the IC50 (A-375 [2]) was 1000 nM. For the same molecule, the IC50 (RPMI-7951) was 700 nM.
For `Cc1ccc(-c2cnn(Cc3cc(CN4CCCC4)c(O)c4ncccc34)n2)cc1`, the IC50 (MDA-MB-435) was 2000 nM, the IC50 (SK-BR-3) was 2900 nM and the “Ratio IC50” value [1] was 0.4. For the same molecule, the IC50 (MDA-MB-453) was 2900 nM, the IC50 (MDA-MB-435/LCC6MDR1) was 700 nM and the IC50 (RPMI-7951) was 600 nM.
With `CC(C)c1ccc(COCc2cc(CN3CCCC3)c(O)c3ncccc23)cc1` the IC50 (MDA-MB-435) was 3500 nM, the IC50 (SK-BR-3) was 2300 nM and the “Ratio IC50” value [1] was 0.6. For the same molecule, the IC50 (MDA-MB-453) was 1600 nM, the IC50 (MDA-MB-435/LCC6MDR1) was 2100 nM and the IC50 (A-375 [2]) was 1000 nM. The IC50 (RPMI-7951) was 1100 nM.
For `Oc1c(CN2CCCC2)cc(Cn2ncc(-c3ccc(Br)cc3)n2)c2cccnc12`, the IC50 (OVCAR-8) was 1700 nM, the Activity (A-375 [9]) was “Active” and the t1/2 [3] was 0.8 h. The CLH [4] was 12 µL/min/mg, the IC50 (MDA-MB-435) was 3100 nM and the IC50 (OVCAR-3) was 1000 nM. The IC50 (SK-BR-3) was 2700 nM, the “Ratio IC50” value [1] was 0.2 and the IC50 (MDA-MB-453) was 3100 nM. For the same molecule, the t1/2 [5] was 1 h, the CLH [6] was 27.8 µL/min/mg and the t1/2 [7] was 1.9 h. The Activity (A-375 [10]) was “Dose-Dependent Effect”, the CLH [8] was 22.6 µL/min/mg and the IC50 (MDA-MB-435/LCC6MDR1) was 600 nM. For the same molecule, the IC50 (A-375 [2]) was 700 nM and the IC50 (RPMI-7951) was 1700 nM.
For `N#Cc1ccc(-c2cnn(Cc3cc(CN4CCCC4)c(O)c4ncccc34)n2)cc1`, the IC50 (MDA-MB-435) was 5900 nM, the IC50 (SK-BR-3) was 6000 nM and the “Ratio IC50” value [1] was 0.3. The IC50 (MDA-MB-453) was 4100 nM, the IC50 (MDA-MB-435/LCC6MDR1) was 1800 nM and the IC50 (A-375 [2]) was 1000 nM. For the same molecule, the IC50 (RPMI-7951) was 800 nM.
